Assay results from ChEMBL document CHEMBL3739379, “Anti-Candida activity and cytotoxicity of a large library of new N-substituted-1,3-thiazolidin-4-one derivatives” (Eur J Med Chem, 2016).
Values after ≈ are worked out from the molar mass of the structure shown.

Experiments:
Format in all cases: functional
Enterobacter sp. = test: Antibacterial activity against Enterobacter sp. after 18 to 22 hrs by broth microdilution method
Method in brief: (§1)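 Broth microdilution per NCCLS in Mueller-Hinton II broth; isolates subcultured for purity. Compounds dissolved in DMSO, serial dilutions 256 to 0.5 µg/mL; inoculum 10^5/mL. Controls: organism without compound, medium only. Incubation 18 to 22 h at 35 °C. MIC is the lowest concentration giving complete growth inhibition, read by unaided eye.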

Candida tropicalis = test: Antifungal activity against Candida tropicalis clinical isolate after 24 hrs by sabouraud dextrose broth based microdilution method
Method in brief: (§2)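 Clinical isolates identified by conventional methods and subcultured for purity. Broth microdilution per NCCLS in Sabouraud dextrose broth; compounds dissolved in DMSO and serially diluted; inoculum 10^3/mL. Controls: fungi without compound, medium only. Incubated 24 h at 37 °C. MIC is the lowest concentration with complete growth inhibition by unaided eye. Values are geometric means over isolates per species.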

Nakaseomyces glabratus = test: Antifungal activity against Candida glabrata clinical isolate after 24 hrs by sabouraud dextrose broth based microdilution method; method in brief: as §2
[Candida] sake = Antifungal activity against Candida sake clinical isolate after 24 hrs by sabouraud dextrose broth based microdilution method; conditions: Fermentozyma sake; method in brief: as §2
Candida parapsilosis = test: Antifungal activity against Candida parapsilosis clinical isolate after 24 hrs by sabouraud dextrose broth based microdilution method; conditions: Lodderomyces parapsilosis; method in brief: as §2
[1] = tested on: Staphylococcus haemolyticus; test: Antibacterial activity against Staphylococcus haemolyticus after 18 to 22 hrs by broth microdilution method; method in brief: as §1
Klebsiella oxytoca = test: Antibacterial activity against Klebsiella oxytoca after 18 to 22 hrs by broth microdilution method; method in brief: as §1
Pichia kudriavzevii = test: Antifungal activity against Candida krusei clinical isolate after 24 hrs by sabouraud dextrose broth based microdilution method; method in brief: as §2
Candida albicans = test: Antifungal activity against Candida albicans clinical isolate after 24 hrs by sabouraud dextrose broth based microdilution method; method in brief: as §2
Staphylococcus aureus = test: Antibacterial activity against Staphylococcus aureus after 18 to 22 hrs by broth microdilution method; method in brief: as §1
Staphylococcus warneri = test: Antibacterial activity against Staphylococcus warneri after 18 to 22 hrs by broth microdilution method; method in brief: as §1
Enterococcus faecalis = test: Antibacterial activity against […] faecalis after 18 to 22 hrs by broth microdilution method; method in brief: as §1
Escherichia coli = test: Antibacterial activity against Escherichia coli at after 18 to 22 hrs by broth microdilution method; method in brief: as §1
Proteus mirabilis = test: Antibacterial activity against Proteus mirabilis after 18 to 22 hrs by broth microdilution method; method in brief: as §1

Row | Structure (SMILES) | MIC (Enterobacter sp.) | MIC (Candida tropicalis) | MIC (Nakaseomyces glabratus) | MIC ([Candida] sake) | MIC (Candida parapsilosis) | MIC [1] | MIC (Klebsiella oxytoca) | MIC (Pichia kudriavzevii) | MIC (Candida albicans) | MIC (Staphylococcus aureus) | MIC (Staphylococcus warneri) | MIC (Enterococcus faecalis) | MIC (Escherichia coli) | MIC (Proteus mirabilis)
1 | O=C1CS/C(=N\N=C2CCCCC2)N1Cc1ccc([N+](=O)[O-])cc1 | > 256 µg/mL | 8 µg/mL (≈ 23.1 µM) | 32 µg/mL (≈ 92.4 µM) | 16 µg/mL (≈ 46.2 µM) | 8 µg/mL (≈ 23.1 µM) | > 256 µg/mL | > 256 µg/mL | 16 µg/mL (≈ 46.2 µM) | 8 µg/mL (≈ 23.1 µM) | > 256 µg/mL | > 256 µg/mL | > 256 µg/mL | > 256 µg/mL | > 256 µg/mL
2 | CCCCCC/C(C)=N/N=C1\SCC(=O)N1Cc1ccc([N+](=O)[O-])cc1 | > 256 µg/mL | 128 µg/mL (≈ 340 µM) | 2 µg/mL (≈ 5.31 µM) | 256 µg/mL (≈ 680 µM) | 256 µg/mL (≈ 680 µM) | > 256 µg/mL | > 256 µg/mL | 128 µg/mL (≈ 340 µM) | 4 µg/mL (≈ 10.6 µM) | > 256 µg/mL | > 256 µg/mL | > 256 µg/mL | > 256 µg/mL | > 256 µg/mL
3 | CC1CCC(=N/N=C2\SCC(=O)N2Cc2ccc([N+](=O)[O-])cc2)CC1 (stereo not given) | > 256 µg/mL | 32 µg/mL (≈ 88.8 µM) | 16 µg/mL (≈ 44.4 µM) | 4 µg/mL (≈ 11.1 µM) | 8 µg/mL (≈ 22.2 µM) | > 256 µg/mL | > 256 µg/mL | 8 µg/mL (≈ 22.2 µM) | 32 µg/mL (≈ 88.8 µM) | > 256 µg/mL | > 256 µg/mL | > 256 µg/mL | > 256 µg/mL | > 256 µg/mL
4 | C/C(=N\N=C1/SCC(=O)N1Cc1ccc([N+](=O)[O-])cc1)c1ccco1 | > 256 µg/mL | 16 µg/mL (≈ 44.6 µM) | 32 µg/mL (≈ 89.3 µM) | 8 µg/mL (≈ 22.3 µM) | 8 µg/mL (≈ 22.3 µM) | > 256 µg/mL | > 256 µg/mL | 4 µg/mL (≈ 11.2 µM) | 32 µg/mL (≈ 89.3 µM) | > 256 µg/mL | > 256 µg/mL | > 256 µg/mL | > 256 µg/mL | > 256 µg/mL
5 | CC1CCCC/C1=N\N=C1/SCC(=O)N1Cc1ccc([N+](=O)[O-])cc1 (stereo not given) | > 256 µg/mL | 4 µg/mL (≈ 11.1 µM) | 32 µg/mL (≈ 88.8 µM) | 4 µg/mL (≈ 11.1 µM) | 16 µg/mL (≈ 44.4 µM) | > 256 µg/mL | > 256 µg/mL | 2 µg/mL (≈ 5.55 µM) | 16 µg/mL (≈ 44.4 µM) | > 256 µg/mL | > 256 µg/mL | > 256 µg/mL | > 256 µg/mL | > 256 µg/mL
6 | C/C(=N\N=C1/SCC(=O)N1Cc1ccc([N+](=O)[O-])cc1)c1ccccc1 | > 256 µg/mL | 2 µg/mL (≈ 5.43 µM) | 32 µg/mL (≈ 86.9 µM) | 2 µg/mL (≈ 5.43 µM) | 4 µg/mL (≈ 10.9 µM) | > 256 µg/mL | > 256 µg/mL | 8 µg/mL (≈ 21.7 µM) | 4 µg/mL (≈ 10.9 µM) | > 256 µg/mL | > 256 µg/mL | > 256 µg/mL | > 256 µg/mL | > 256 µg/mL
7 | CC1CC/C(=N\N=C2/SCC(=O)N2Cc2ccc([N+](=O)[O-])cc2)C1 (stereo not given) | > 256 µg/mL | 128 µg/mL (≈ 370 µM) | 16 µg/mL (≈ 46.2 µM) | 256 µg/mL (≈ 739 µM) | 64 µg/mL (≈ 185 µM) | > 256 µg/mL | > 256 µg/mL | 256 µg/mL (≈ 739 µM) | 2 µg/mL (≈ 5.77 µM) | > 256 µg/mL | > 256 µg/mL | > 256 µg/mL | > 256 µg/mL | > 256 µg/mL
8 | CC1CCC/C1=N\N=C1/SCC(=O)N1Cc1ccc([N+](=O)[O-])cc1 (stereo not given) | > 256 µg/mL | 2 µg/mL (≈ 5.77 µM) | 16 µg/mL (≈ 46.2 µM) | 2 µg/mL (≈ 5.77 µM) | 8 µg/mL (≈ 23.1 µM) | > 256 µg/mL | > 256 µg/mL | 2 µg/mL (≈ 5.77 µM) | 4 µg/mL (≈ 11.5 µM) | > 256 µg/mL | > 256 µg/mL | > 256 µg/mL | > 256 µg/mL | > 256 µg/mL
9 | O=C1CS/C(=N\N=C2CCCCCC2)N1Cc1ccc([N+](=O)[O-])cc1 | > 256 µg/mL | 16 µg/mL (≈ 44.4 µM) | 32 µg/mL (≈ 88.8 µM) | 4 µg/mL (≈ 11.1 µM) | 8 µg/mL (≈ 22.2 µM) | > 256 µg/mL | > 256 µg/mL | 4 µg/mL (≈ 11.1 µM) | 128 µg/mL (≈ 355 µM) | > 256 µg/mL | > 256 µg/mL | > 256 µg/mL | > 256 µg/mL | > 256 µg/mL
10 | C/C(=N\N=C1/SCC(=O)N1Cc1ccc([N+](=O)[O-])cc1)c1cccs1 | > 256 µg/mL | 4 µg/mL (≈ 10.7 µM) | 2 µg/mL (≈ 5.34 µM) | 8 µg/mL (≈ 21.4 µM) | 2 µg/mL (≈ 5.34 µM) | > 256 µg/mL | > 256 µg/mL | 2 µg/mL (≈ 5.34 µM) | 8 µg/mL (≈ 21.4 µM) | > 256 µg/mL | > 256 µg/mL | > 256 µg/mL | > 256 µg/mL | > 256 µg/mL
11 | C/C(=N\N=C1/SCC(=O)N1Cc1ccc([N+](=O)[O-])cc1)C1CCCCC1 | > 256 µg/mL | 32 µg/mL (≈ 85.5 µM) | 16 µg/mL (≈ 42.7 µM) | 32 µg/mL (≈ 85.5 µM) | 32 µg/mL (≈ 85.5 µM) | > 256 µg/mL | > 256 µg/mL | 2 µg/mL (≈ 5.34 µM) | 4 µg/mL (≈ 10.7 µM) | > 256 µg/mL | > 256 µg/mL | > 256 µg/mL | > 256 µg/mL | > 256 µg/mL
12 | CCCC/C(CC)=N/N=C1\SCC(=O)N1Cc1ccc([N+](=O)[O-])cc1 | > 256 µg/mL | 2 µg/mL (≈ 5.52 µM) | 8 µg/mL (≈ 22.1 µM) | 2 µg/mL (≈ 5.52 µM) | 16 µg/mL (≈ 44.1 µM) | > 256 µg/mL | > 256 µg/mL | 16 µg/mL (≈ 44.1 µM) | 2 µg/mL (≈ 5.52 µM) | > 256 µg/mL | > 256 µg/mL | > 256 µg/mL | > 256 µg/mL | > 256 µg/mL
13 | O=C1CS/C(=N\N=C\c2ccco2)N1Cc1ccc([N+](=O)[O-])cc1 | > 256 µg/mL | 2 µg/mL (≈ 5.81 µM) | 8 µg/mL (≈ 23.2 µM) | 2 µg/mL (≈ 5.81 µM) | 16 µg/mL (≈ 46.5 µM) | > 256 µg/mL | > 256 µg/mL | 16 µg/mL (≈ 46.5 µM) | 4 µg/mL (≈ 11.6 µM) | > 256 µg/mL | > 256 µg/mL | > 256 µg/mL | > 256 µg/mL | > 256 µg/mL
14 | C=CCC/C(C)=N/N=C1\SCC(=O)N1Cc1ccc([N+](=O)[O-])cc1 | > 256 µg/mL | 8 µg/mL (≈ 23.1 µM) | 8 µg/mL (≈ 23.1 µM) | 8 µg/mL (≈ 23.1 µM) | 32 µg/mL (≈ 92.4 µM) | > 256 µg/mL | > 256 µg/mL | 32 µg/mL (≈ 92.4 µM) | 4 µg/mL (≈ 11.5 µM) | > 256 µg/mL | > 256 µg/mL | > 256 µg/mL | > 256 µg/mL | > 256 µg/mL
15 | O=C1CS/C(=N\N=C2CCCCCCC2)N1Cc1ccc([N+](=O)[O-])cc1 | > 256 µg/mL | 8 µg/mL (≈ 21.4 µM) | 16 µg/mL (≈ 42.7 µM) | 16 µg/mL (≈ 42.7 µM) | 16 µg/mL (≈ 42.7 µM) | > 256 µg/mL | > 256 µg/mL | 16 µg/mL (≈ 42.7 µM) | 4 µg/mL (≈ 10.7 µM) | > 256 µg/mL | > 256 µg/mL | > 256 µg/mL | > 256 µg/mL | > 256 µg/mL
